In PubChem BioAssay AID1448 (The Scripps Research Institute Molecular Screening Center, 2008) one finds activation data, which are given here for 94 compounds.

Molecules are shown by their SMILES. The campaign covered roughly 220,000 compounds. About 630 (0.29%) were called active. The entries come from a sample that favours actives as a whole. Unmarked numbers belong to inactive results.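 The calls were made as follows: active = activation above its plate's cutoff, the mean activation of the plate's test wells plus 3 SD (cut at about 12% in these data); inactive = the rest.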

Chain of Mucolipin-3 (Homo sapiens) (Q8TDD5 whole entry, looked up): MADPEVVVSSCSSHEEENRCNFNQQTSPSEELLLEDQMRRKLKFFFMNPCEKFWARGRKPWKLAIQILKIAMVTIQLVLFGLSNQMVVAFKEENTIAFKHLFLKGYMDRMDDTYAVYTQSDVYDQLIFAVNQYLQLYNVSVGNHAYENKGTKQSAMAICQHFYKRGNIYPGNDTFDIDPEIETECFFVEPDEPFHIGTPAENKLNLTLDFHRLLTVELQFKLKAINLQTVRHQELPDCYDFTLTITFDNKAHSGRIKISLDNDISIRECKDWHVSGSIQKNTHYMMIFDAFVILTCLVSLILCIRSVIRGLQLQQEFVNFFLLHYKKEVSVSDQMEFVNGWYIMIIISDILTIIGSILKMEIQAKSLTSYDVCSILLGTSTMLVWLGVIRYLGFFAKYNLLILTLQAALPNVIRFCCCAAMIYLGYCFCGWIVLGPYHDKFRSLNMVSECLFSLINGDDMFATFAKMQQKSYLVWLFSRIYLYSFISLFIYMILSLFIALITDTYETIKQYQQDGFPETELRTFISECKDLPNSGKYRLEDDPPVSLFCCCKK

The target of this experiment is Mucolipin-3 (Homo sapiens) (UniProt Q8TDD5). Briefly: human TRPML3 channel agonists, primary screen, cell-based, HEK293 TRPML3-YFP, Fluo-8 calcium fluorescence, 3 µM (AID 1448).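 Also: 0% = DMSO only wells and 100% = carbachol wells.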 To be noted: at 3 µM, active compounds read high, 100% = the carbachol control signal. The essentials: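 system = HEK293 cells stably carrying human TRPML3-YFP | doses = one concentration, 3 µM nominal, 0.3% DMSO | timing = dye loading 1 h 37 °C then 30 min ambient, 125 s read | detection = Fluo-8 calcium dye fluorescence, ex 470-495, em 515-575 nm | benchmarks = high control carbachol 87 µM, low control DMSO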
As for `CCOC(=O)c1c(-c2ccccc2)csc1NC(=S)NC(=O)c1ccccc1`, the activation is -0.33%.

On to `C[C@@H](NC(=O)OC(C)(C)C)c1nnc(S(=O)(=O)Cc2ccccc2)o1`, for which the activation is 1.12%.

Turning to `Cc1ccc(O)c(NC(=O)COc2cc(C)ccc2C)c1`, the activation is 0.83%.

Regarding `CC(C)n1c(CN2CCN(Cc3ccccc3)CC2)nc2ccccc21`, the activation was 0.13%.

Turning to `O=C(NCCN1CCOCC1)c1ccc2c(c1)N(Cc1ccc(Cl)cc1)CCS2`, the activation is 0.23%.

Regarding `Cc1ccc(CN(C)CC(=O)Nc2cccc([N+](=O)[O-])c2)o1`, the activation was -0.52%.

On to `C=C(C)Cn1c(C)cc(C)c(S(=O)(=O)c2ccccc2C)c1=O`, for which the activation is 42% (active).

As to `CCCCN(CCCC)CC(O)Cn1c2ccccc2c(=O)c2ccccc21` (centres undefined), the activation is 0.31%.

Consider `c1csc(-c2nnc(COc3ccc4c(c3)OCO4)o2)c1`, for which the activation is 0.41%.

For `Cc1cs/c(=N\N=C\c2ccc(O)cc2)n1Cc1ccco1`, the activation was -0.12%.

Consider `Oc1ccc2ccc3cccc[n+]3c2c1`, for which the activation was 14.6% (active).

As to `c1ccc2c(C[n+]3csc4ccccc43)cccc2c1`, the activation is 34.1% (active).

Regarding `CC(=O)Oc1ccccc1C(=O)Nc1ncc([N+](=O)[O-])s1`, the activation was 16.7% (active).

On to `C/C(=N\Nc1nc(N2CCOCC2)nc(N2CCOCC2)n1)c1ccc([N+](=O)[O-])cc1`, for which the activation is 0.78%.

Regarding `Cc1nnc(C)c2c(C)n(N)c(C)c12`, the activation is 0.94%.

As to `CCCCCCCCCCOC(=O)C[N+](C)(C)CC1CCCCC1O` (centres undefined), the activation was -0.99%.

For the compound `O=S(=O)(c1ccc(NC(=S)NN=C(C2CC2)C2CC2)cc1)N1CCOCC1`, the activation is 0.74%.

In the case of `O=C(Nc1ccccc1C(=O)O)c1cc(S(=O)(=O)N2CCCCC2)cs1`, the activation was -0.64%.

Consider `COc1ccc(OC)c(NC(=S)N2CCc3ccccc3C2)c1`, for which the activation is -0.32%.

On to `COc1ccc(N2C(=O)/C(=C\c3ccco3)N=C2SCC(N)=O)cc1Cl`, for which the activation was 0.09%.

In the case of `Cc1cc(C)nc(/N=C2\NC(=O)CC(C(=O)O)N2c2ccc(Cl)cc2Cl)n1` (centres undefined), the activation is 0.53%.

Turning to `COCCCNC(=S)NC(=O)c1ccccc1`, the activation was 0.01%.

Consider `Cc1ccc(C2=N/C(=C\c3ccc(OS(=O)(=O)c4ccc(C)cc4)cc3)C(=O)O2)cc1`, for which the activation was 0.55%.

On to `O=C(CC(O)(C(F)(F)F)C(F)(F)F)Nc1ccc(Cl)c(Cl)c1`, for which the activation was 17.3% (active).

As to `CCN(CC)C(=O)CSc1nc2ccccc2n1CC(=O)N1CCN(c2ccccc2OC)CC1`, the activation was -0.02%.

Regarding `COc1ccc(C2(CNC(=O)C(c3ccccc3)c3ccccc3)CCOCC2)cc1OC`, the activation is 0%.

As to `CC1CCCC(C)N1C(=O)CN1CCN(c2nc(-c3ccc(F)cc3)cs2)CC1` (centres undefined), the activation is 12.9% (active).

Take `Cc1ccc2c(c1)-c1c(ssc1=S)C(C)(C)N2C(=O)CN1C(=O)c2ccccc2C1=O`: the activation was -0.04%.

As for `COc1cc2nc(CN(C)Cc3ccc(F)cc3)[nH]c(=O)c2cc1OC`, the activation was 0.67%.

Consider `CN(CCc1ccccn1)S(=O)(=O)c1ccc2c3c(cccc13)C(=O)N2`, for which the activation is 0.24%.

With `CCCc1nnc(SCC(=O)N2C(C)CCCC2C)n1CC` (centres undefined), the activation is 20.2% (active).

Regarding `CCN1/C(=C/C(=S)Nc2ccccc2)Sc2ccccc21`, the activation was -0.23%.

As for `COc1cc(OC)cc(C(=O)N[C@H](C(=O)Nc2nc3ccccc3[nH]2)C(C)C)c1`, the activation was 0.87%.

With `COc1ccc(S(=O)(=O)NC(C)C(=O)Nc2cccc([N+](=O)[O-])c2)cc1` (centres undefined), the activation is -0.47%.

For the compound `Cn1c2c(c(=O)n(C)c1=O)C(c1cccc(F)c1)C(C#N)=C(N)O2` (centres undefined), the activation was 0.03%.

For `CCN(CC)c1ccc2cc(C(N)=O)/c(=N\NC(=O)c3ccncc3)oc2c1`, the activation was 22.1% (active).

Regarding `CCN(CC)S(=O)(=O)c1ccc(C)c(NC(=O)COc2ccc(Br)cc2Cl)c1`, the activation was 0.13%.

Regarding `CCN(CC)S(=O)(=O)c1cc([N+](=O)[O-])ccc1N=Nc1c(O)n(C)c2ccccc12`, the activation was 0.98%.

For the compound `OCC(O)CN(c1ccccc1)c1ccccc1` (centres undefined), the activation was 0.25%.

As to `O=C(CCc1ccccc1)Nc1ncc([N+](=O)[O-])s1`, the activation is 8.03%.

On to `O=C(CSc1nncn1-c1cccnc1)N1CCOCC1`, for which the activation is 0.63%.

For the compound `Cc1cccc(-n2cnc(C(=O)NNC(=S)Nc3ccccc3)c2)n1`, the activation was 0.89%.

With `COc1cccc(CC(=O)N2CCCC(CCC(=O)N3CCN(c4ccccn4)CC3)C2)c1` (centres undefined), the activation is 2.9%.

For `COc1ccc(NS(=O)(=O)c2ccc(Oc3c(C#N)cccc3C#N)cc2)cc1`, the activation was 4.31%.

Take `CCOC(=O)C1=C(NC(=S)NC(=O)c2ccccc2)c2ccccc2CC1(C)C`: the activation is 43.3% (active).

Consider `O=S(=O)(Nc1cc(S(=O)(=O)N2CCOCC2)ccc1N1CCCC1)c1cccs1`, for which the activation is -0.45%.

For `CCCC(=O)Nc1cccc(NC(=S)NC(=O)C(C)Oc2ccc(Cl)cc2Cl)c1` (centres undefined), the activation was 0.1%.

Consider `CN(C)c1ccnc2sc(C(=O)c3ccccc3)c(N)c12`, for which the activation is -0.55%.

For `COc1cc(-c2cc(C(=O)OCC(=O)Nc3ccc4c(c3)OCO4)c3ccccc3n2)cc(OC)c1OC`, the activation is -0.31%.

For `Cc1sc2ncnc(Sc3nc4ccccc4s3)c2c1C`, the activation is 0.98%.

With `Cc1ccccc1C(=O)NNC(=O)CN1C(=O)c2ccccc2C1=O`, the activation was 1.17%.

For `C=CCNC(=O)COC(=O)CNC(=O)c1cc(Cl)cc([N+](=O)[O-])c1`, the activation was 0.51%.

With `COc1ccc(S(=O)(=O)N2CCCCC2)cc1Br`, the activation was 9.19%.

On to `O=C(CSc1nnc2ccc(-c3ccncc3)nn12)N1CCCCC1`, for which the activation was -0.71%.

In the case of `Cc1nn(CC(=O)Nc2ccc3c(c2)OCO3)c(C)c1[N+](=O)[O-]`, the activation is -0.67%.

On to `Cc1cc2c(cc1C)N(C(=O)CN1C(=O)c3ccccc3C1=O)C(C)(C)c1ssc(=S)c1-2`, for which the activation was 81.4% (active).

As for `CC(NC(=O)COC(=O)C1CCN(S(=O)(=O)c2ccccc2C(F)(F)F)CC1)c1ccccc1` (centres undefined), the activation is -0.74%.

`O=C(COC(=O)c1c2c(nc3ccccc13)/C(=C\c1cccs1)CCC2)Nc1ccccc1Cl`: the activation is 0.46%.

In the case of `COc1cc(OC)cc(/C(N)=N/O)c1`, the activation was 0.62%.

As to `NS(=O)(=O)c1ccc(NC(=O)COC(=O)c2c3c(nc4ccccc24)/C(=C\c2ccc4c(c2)OCO4)CCC3)cc1`, the activation is 24% (active).

For the compound `NS(=O)(=O)c1ccc(NC(=O)COC(=O)c2ccc(Cl)nc2)cc1`, the activation was 0.29%.

With `COc1ccc(/C=N/NC(=O)C(C)N(c2ccc(OC)cc2)S(C)(=O)=O)cc1` (centres undefined), the activation was 0.53%.

As to `COc1ccc(OCCCn2cccc2/C=C2/C(=N)N3OC(C)=CC3=NC2=O)cc1`, the activation is 1.97%.

As to `CCOc1ccc(Br)cc1S(=O)(=O)N1CCC(C(=O)O)CC1`, the activation is 1.07%.

As to `O=C(CSc1nnc(-c2ccccc2)o1)N1CCOCC1`, the activation was 0.92%.

Take `COc1ccc(N=C(C)c2sc3ccccc3c2O)cc1`: the activation was 2.16%.

With `Cc1cccc(OCC(=O)NC(=S)Nc2ccccc2N2CCOCC2)c1`, the activation is 0.19%.

For the compound `CCc1ccc2ncc(C(=O)c3ccccc3)c(N3CCOCC3)c2c1`, the activation was -0.05%.

With `CC1=NN(Cc2ccccc2)C(=O)/C1=C/c1ccc(N(C)C)cc1`, the activation was -2.14%.

As to `CN(c1ccccc1)c1ccc(/C=c2\s/c(=C(/C#N)C(=O)C(C)(C)C)n(Cc3ccco3)c2=O)cc1`, the activation was 14.8% (active).

For `Cc1cc(Cl)ccc1OCc1nc(-c2ccncc2)no1`, the activation is -0.07%.

As for `COC(=O)CCC(=O)N1CCCC(CO)(Cc2ccccc2)C1` (centres undefined), the activation was 0.26%.

For the compound `NS(=O)(=O)c1ccc(NC(=S)NNC(=O)c2cccs2)cc1`, the activation is -0.19%.

For `COc1cc(OC)c(-n2cc(-c3ccc(Cl)cc3)[nH]c2=O)cc1Cl`, the activation is 12.1% (active).

`O=C(NCc1cccnc1)C(=O)Nc1nc(-c2ccccc2)cs1`: the activation was 0.51%.

Take `O=[N+]([O-])c1cc(S(=O)(=O)Nc2cccc(Cl)c2)ccc1N=Nc1c(O)[nH]c2ccccc12`: the activation is 0.58%.

On to `CCOc1ccc(NC(=O)NNC(=O)c2ccc(Cl)cc2Cl)cc1`, for which the activation is 0.56%.

As for `COc1ccc(Br)cc1CN(C)CC(=O)Nc1cc(Cl)cc(Cl)c1`, the activation was 0.63%.

Take `CC1CCCC(NC(=O)COC(=O)[C@@H]2CC(O)CN2S(=O)(=O)c2ccc3c(c2)OCCO3)C1C` (some centres undefined): the activation is 0.86%.

Turning to `CCOCC(=O)Nc1ncc(S(=O)(=O)c2ccc([N+](=O)[O-])cc2)s1`, the activation was 2.38%.

Take `CC(C)C(=O)Nc1cccc(NC(=S)NC(=O)C(c2ccccc2)c2ccccc2)c1`: the activation was 1.07%.

On to `CCc1c(C)nc2c(-c3ccccc3)c(C)nn2c1Nc1ccc(NC(C)=O)cc1`, for which the activation was -0.72%.

For the compound `CCn1c(CSc2ncccn2)nnc1SCC(=O)N1c2ccccc2CC1C` (centres undefined), the activation is -0.71%.

Consider `CCN1/C(=C/c2ccc3ccc(C)cc3[n+]2CC)Sc2ccccc21`, for which the activation is 12.7% (active).

Turning to `CC1=CC(C)(C)N(C(=O)CSc2nccn2C)c2cc(C)ccc21`, the activation is -1.12%.

For `O=C(Nc1nc2ccc([N+](=O)[O-])cc2s1)c1ccncc1`, the activation was 1.14%.

For `Cc1cc2nc3c(=O)n(Cc4ccccc4)c(=O)[nH]c3nc2cc1N`, the activation is 23.9% (active).

Turning to `Cc1sc2nc(CC(N)=O)[nH]c(=O)c2c1-c1ccccc1`, the activation was 0.25%.

With `CCOc1ccc(S(=O)(=O)N2CCCCCC2)c2ccccc12`, the activation is 101% (active).

Take `Cc1nnc(N/N=C/C2CC=CCC2)[nH]c1=O` (centres undefined): the activation was 1.13%.

Take `COC(=O)c1ccccc1N=Nc1c(C)[nH][nH]c1=O`: the activation was 0.25%.

Take `Cc1cccc(NC(=O)CN2C(=O)c3ccccc3C2=O)c1C`: the activation was 1.15%.

Regarding `CC(/C=C/c1ccco1)=N/NC(=O)C1COc2ccccc2O1` (centres undefined), the activation is 1.2%.

With `O=C(CSc1nc2ccc(Nc3nc(N4CCOCC4)nc(N4CCOCC4)n3)cc2s1)NCc1ccco1`, the activation was 0.56%.
